# Results gathered from unrelated publications.
# Cell line: HCT-116
# Observed: cell growth or viability
SMILES,assay,conditions,IC50
Cn1c(-c2nnc(NC(=O)c3cc4c([nH]c5ccccc54)c(-c4ccccc4)n3)s2)cc2ccccc21,MTT,72 h,10.3 µM
CC(C)[C@H](N)c1nc2cc(-c3ccncc3F)sc2c(=O)[nH]1,MTT,,0.158 µM
CC(C)n1c(/C=C/C(O)CC(O)CC(=O)O)c(-c2ccc(F)cc2)c2ccccc21 (centres unmarked),SRB,72 h,7.06 µg/mL
O=C(/C=C/c1ccc(O)c(O)c1)O[C@@H]1C[C@](O)(C(=O)O)C[C@@H](O)[C@H]1O,WST-1,48 h,27.9 µM
Cc1cc(C)n(-c2nc(Nc3ccc(Br)cc3)nc(N3CCOCC3)n2)n1,MTT,72 h,0.5 µM
CC(=O)O[C@H]1C(=O)[C@@]2(C)[C@H]([C@H](OC(=O)c3ccccc3)[C@]3(O)C[C@H](OC(=O)[C@H](O)[C@@H](NC(=O)c4ccccc4)c4ccccc4)C(C)=C1C3(C)C)[C@]1(OC(C)=O)CO[C@@H]1C[C@@H]2O,fluorescence,72 h,0.0019 µM
CC1(C)CC[C@]2(C)CC[C@]3(C)C(=CC[C@@H]4[C@@]5(C)CC[C@H](O)C(C)(C)[C@@H]5CC[C@]43C)[C@@H]2C1,WST-1,48 h,91.3 µM
O=c1cc(CCl)c2ccc(O)cc2o1,MTT,36 h,8.47 µM
COc1cccc2c1C(=O)c1c(O)c3c(c(O)c1C2=O)C[C@@](O)(C(=O)CO)C[C@@H]3O[C@H]1C[C@H](N)[C@H](O)[C@H](C)O1,,48 h,1.02 µM
O=c1cc(-c2ccc(O)c(O)c2)oc2cc(O)cc(O)c12,WST-1,48 h,11.1 µM
NC(=O)NOCCCCCCCCCCCC[P+](c1ccccc1)(c1ccccc1)c1ccccc1,imaging,,1.8 µM
CSc1nc(/N=C/c2cc(Br)ccc2O)n(-c2ccc(C(=O)O)cc2)n1,MTT,,59.4 µM
COCCCOc1ccnc(COc2ccc(NC(=O)Nc3cccc(C(F)(F)F)c3)cc2)c1C,MTT,72 h,8.81 µM
O=C(Nc1nnc(-c2cc3ccccc3[nH]2)s1)c1cc2c([nH]c3ccccc32)c(-c2ccc(Cl)cc2)n1,MTT,72 h,5.98 µM
COc1ccnc(COc2ccc(NC(=O)Nc3ccc(F)cc3)cc2)c1OC,MTT,72 h,22.3 µM
COc1ccc(O)c(/C=N/c2nc(SC)nn2-c2ccc(C(=O)O)cc2)c1,MTT,,55.3 µM
O=c1ccc2ccc(O)c(CO)c2o1,MTT,36 h,> 20 µM
COc1cc(OC)c(/C=C/S(=O)(=O)Nc2ccc(OC)c(N)c2)c(OC)c1,trypan blue,96 h,0.004 µM
CSc1nc(/N=C/c2ccc(O)cc2)n(-c2ccc(C(=O)O)cc2)n1,MTT,,68.1 µM
CC1=C(O)C(=O)C=C2C1=CC=C1[C@@]2(C)CC[C@@]2(C)[C@@H]3C[C@](C)(C(=O)OCCCN4C(=O)C5C=CC=CC5C4=O)CC[C@]3(C)CC[C@]12C (some centres unmarked),MTT,48 h,0.64 µM
CCn1c(-c2nnc(NC(=O)c3cc4c([nH]c5ccccc54)c(-c4ccc(C)cc4)n3)s2)cc2ccccc21,MTT,72 h,15.1 µM
COc1ccnc(COc2ccc(NC(=O)Nc3ccc(Cl)cc3)cc2)c1OC,MTT,72 h,12.8 µM
CC1=C(O)C(=O)C=C2C1=CC=C1[C@@]2(C)CC[C@@]2(C)[C@@H]3C[C@](C)(C(=O)OCCO)CC[C@]3(C)CC[C@]12C,MTT,48 h,0.47 µM
O=C(NC(=S)N1CCCC1)c1ccc2ccccc2c1,,48 h,6.22 µM
C=CC(=O)N1CCC[C@@H](n2nc(-c3ccc(Oc4ccccc4)cc3)c3c(N)ncnc32)C1,,,> 10 µM
O=C(/N=C1\S/C(=C\c2ccc(Cl)cc2)C(=O)N1C1CCCCC1)c1ccc2ccccc2c1,,48 h,9.28 µM
COc1cccc2c1C(=O)c1c(O)c3c(c(O)c1C2=O)C[C@@](O)(C(=O)CO)C[C@@H]3O[C@H]1C[C@H](N)[C@H](O)[C@H](C)O1,MTT,,64 µM
COCCCOC(=O)[C@]1(C)CC[C@]2(C)CC[C@]3(C)C4=CC=C5C(=CC(=O)C(O)=C5C)[C@]4(C)CC[C@@]3(C)[C@@H]2C1,MTT,48 h,0.49 µM
COc1c(C)cnc(COc2ccc(NC(=O)Nc3ccc(F)cc3)cc2)c1C,MTT,72 h,12.7 µM
COc1cccc2c1C(=O)c1c(O)c3c(c(O)c1C2=O)C[C@@](O)(C(=O)CO)C[C@@H]3O[C@H]1C[C@H](N)[C@H](O)[C@H](C)O1,SRB,,57.8 µM
c1ccc(C[n+]2cn(COC3CCCCC3)c3ccccc32)cc1,MTT,72 h,44.2 µM
FC(F)(F)c1ccc(C(c2c[nH]c3ccccc23)c2c[nH]c3ccccc23)cc1,ATP luminescence,22 h,9.3 µM
COCCCOc1ccnc(COc2ccc(NC(=O)Nc3ccc(F)cc3)cc2)c1C,MTT,72 h,6.44 µM
CC[C@H](C)C(=O)O[C@H]1CCC=C2C=C[C@H](C)[C@H](CC[C@@H]3C[C@@H](O)CC(=O)O3)[C@H]21,SRB,72 h,4.57 µg/mL
O=C(NC(=S)Nc1ccccc1)c1ccc2ccccc2c1,,48 h,5.77 µM
COc1c(C)cnc(COc2ccc(NC(=O)Nc3ccc(Cl)cc3)cc2)c1C,MTT,72 h,19.3 µM
COc1cc([C@@H]2c3cc4c(cc3[C@@H](O[C@@H]3O[C@@H]5CO[C@@H](C)O[C@H]5[C@H](O)[C@H]3O)[C@H]3COC(=O)[C@H]23)OCO4)cc(OC)c1O,MTS,72 h,19.3 µM
Cc1c(O)ccc2ccc(=O)oc12,MTT,36 h,> 20 µM
O=C(/N=c1\scc(-c2ccccc2)n1C1CCCCC1)c1ccc2ccccc2c1,,48 h,19.2 µM
COc1ccc(-c2nc(C(=O)Nc3nnc(-c4cc5ccccc5n4C)s3)cc3c2[nH]c2ccccc23)cc1,MTT,72 h,8.07 µM
CSc1nc(/N=C/c2cc(C)ccc2O)n(-c2ccc(C(=O)O)cc2)n1,MTT,,43.9 µM
CC1=C(O)C(=O)C=C2C1=CC=C1[C@@]2(C)CC[C@@]2(C)[C@@H]3C[C@](C)(C(=O)OCCCCCCO)CC[C@]3(C)CC[C@]12C,MTT,48 h,0.53 µM
O=C(NC(=S)NCc1ccccc1)c1ccc2ccccc2c1,,48 h,4.55 µM
O=c1cc(CCl)c2c(O)cc(O)cc2o1,MTT,36 h,> 20 µM
CNC(=O)c1cc(Oc2ccc(NC(=O)Nc3ccc(Cl)c(C(F)(F)F)c3)cc2)ccn1,MTT,72 h,2.25 µM
CC(=O)Oc1ccc2oc(=O)cc(CSC(C)=O)c2c1,MTT,36 h,> 20 µM
COc1c(C)cnc(COc2ccc(NC(=O)Nc3cc(F)cc(F)c3)cc2)c1C,MTT,72 h,10.8 µM
